# ChEMBL document CHEMBL1141851, “Two bioactive pentacyclic triterpene esters from the root bark of Hibiscus syriacus” (J Nat Prod, 1999)
# Assays:
# HCT-15 = experiment: Cytotoxicity against human HCT-15 cells; format: functional; conditions: read-out: ED50 (the source's name)
# UO-31 = experiment: Cytotoxicity against human UO-31 cells; format: functional; conditions: read-out: ED50 (the source's name)
# Liver microsomes = experiment: Antioxidant activity in rat liver microsomes assessed as inhibition of lipid peroxidation by TBARS assay; format: functional, Microsome
# Method in brief: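 Rat liver microsomal suspension ([…]) mixed with 0.2 mM ascorbic acid. Peroxidation was started by adding 100 µM FeSO4·7H2O. Thiobarbituric acid reactive products were read at 532 nm to measure inhibition of lipid peroxidation. The method was adapted with minor modification from an earlier one.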
# SF-539 = experiment: Cytotoxicity against human SF-539 cells; format: functional; conditions: read-out: ED50 (the source's name)
# ACHN = experiment: Cytotoxicity against human ACHN cells; format: functional; conditions: read-out: ED50 (the source's name)
# UACC-62 = experiment: Cytotoxicity against human UACC-62 cells; format: functional; conditions: read-out: ED50 (the source's name)
# NCI-H23 = experiment: Cytotoxicity against human NCI-H23 cells; format: functional; conditions: read-out: ED50 (the source's name)
# MCF7 = experiment: Cytotoxicity against human MCF7 cells; format: functional; conditions: read-out: ED50 (the source's name)
# PC-3 = experiment: Cytotoxicity against human PC-3 cells; format: functional; conditions: read-out: ED50 (the source's name)
# SW-620 = experiment: Cytotoxicity against human SW620 cells; format: functional; conditions: read-out: ED50 (the source's name)
IC50 (Liver microsomes) [µg/mL],Compound,EC50 (HCT-15) [µg/mL],EC50 (UO-31) [µg/mL],EC50 (SF-539) [µg/mL],EC50 (ACHN) [µg/mL],EC50 (UACC-62) [µg/mL],EC50 (NCI-H23) [µg/mL],EC50 (MCF7) [µg/mL],EC50 (PC-3) [µg/mL],EC50 (SW-620) [µg/mL]
2.3,CC1(C)CC[C@]2(CO)CC[C@]3(C)C(=CC[C@@H]4[C@@]5(C)CC[C@H](O)[C@@](C)(COC(=O)/C=C/c6ccc(O)c(O)c6)[C@@H]5CC[C@]43C)[C@@H]2C1,0.8,2,1.4,1.2,3.9,2.8,2.2,1.6,1.1
–,COc1cccc2c1C(=O)c1c(O)c3c(c(O)c1C2=O)C[C@@](O)(C(=O)CO)C[C@@H]3O[C@H]1C[C@H](N)[C@H](O)[C@H](C)O1 [DOXORUBICIN],0.6,–,0.2,0.3,0.2,0.1,0.1,0.4,0.1
1.6,VITAMIN E,–,–,–,–,–,–,–,–,–
1.1,CC1(C)CC[C@]2(CO)CC[C@]3(C)C(=CC[C@@H]4[C@@]5(C)CC[C@H](OC(=O)/C=C/c6ccc(O)c(O)c6)[C@@](C)(CO)[C@@H]5CC[C@]43C)[C@@H]2C1,1.3,1.7,2,2.1,2.3,1.7,1.8,2.2,1
